High-throughput results as filed in PubChem.
Runt-CBFb FRET = Runt domain-CBFb interaction inhibition. Q01196+Q13951. Cerulean-Runt/Venus-CBFb FRET ratio 530/480, 1 h. inhibition, % at 20 µM. 0.46% of 220,000 active;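 active = inhibition over about 50% at 20 µM in the single-dose screen, limit read from the data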
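Assay system: Cerulean-Runt domain / Medium: Tris 50 mM pH 7.5, KCl, K2SO4, 0.01% BSA / Timing: protein complex preformed 1 h, compound exposure 1 h, room temperature, dark / Measured by: FRET, excitation 422 nm, emission at 530 and 480 nm / Evaluation: loss of energy transfer signal / Control set: 5 µM unlabeled CBFb as full-inhibition high control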
Runt-SMMHC FRET = blocks binding of human RUNX1 Runt domain to CBFb-SMMHC; Cerulean-Runt/Venus-CBFb-SMMHC FRET ratio 530/480, 1 h; inhibition, % at 20 µM; 0.74% of 220,000 active;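 active = mean inhibition across duplicate retests at 20 µM reaching about 50%, limit read from the data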;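 note: inhibitors lower the FRET ratio by blocking Runt binding to CBFb-SMMHC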
Hck-Nef inh = inhibitors of human Hck kinase activated by Nef; Recombinant Hck-YEEI plus Nef, Z-Lyte FRET kinase assay; inhibition, % at 20 µM; 0.68% of 220,000 active; AID 463187;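 active = Hck-Nef kinase inhibition above about 50%, limit read from the data; inactive = inhibition below that limit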
Target sequence (P08631 whole entry, looked up): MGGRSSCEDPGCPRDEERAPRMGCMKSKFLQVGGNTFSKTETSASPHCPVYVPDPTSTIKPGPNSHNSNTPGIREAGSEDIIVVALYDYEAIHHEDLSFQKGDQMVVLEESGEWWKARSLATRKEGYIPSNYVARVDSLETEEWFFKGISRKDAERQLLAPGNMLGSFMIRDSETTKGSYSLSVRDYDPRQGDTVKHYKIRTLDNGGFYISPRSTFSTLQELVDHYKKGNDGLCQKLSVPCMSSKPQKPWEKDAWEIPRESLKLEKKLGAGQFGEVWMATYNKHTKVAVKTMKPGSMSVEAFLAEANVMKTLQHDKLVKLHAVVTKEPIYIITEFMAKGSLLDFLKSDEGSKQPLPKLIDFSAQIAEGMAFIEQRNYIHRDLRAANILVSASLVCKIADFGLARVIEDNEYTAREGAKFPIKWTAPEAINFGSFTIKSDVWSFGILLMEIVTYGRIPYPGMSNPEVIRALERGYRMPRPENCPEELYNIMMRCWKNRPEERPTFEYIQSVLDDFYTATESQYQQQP
RanGTP-Impb inh = inhibitors of RanGTP-importin-beta interaction, primary screen, biochemical, FRET, CFP-Ran, YFP-importin-beta, homogeneous; cell-free CFP-Ran/YFP-importin-beta FRET ratio; inhibition, % (no concentration beside the values); 1.1% of 300,000 active; AID 2216;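 active = more than half of the replicate wells show a fall in the fluorescence ratio signal beyond about 16%, limit read from the data, passing the limit was not always enough; inconclusive = exactly half of the replicate wells pass the set limit; inactive = fewer than half of replicates pass the limit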
Numbers stand for hits; . = inactive; ? = inconclusive; / = no result given; + = active, no number. In the library only some 1.9% were active in any assay of this set; here they are far more common.

SMILES	Runt-CBFb FRET	Runt-SMMHC FRET	Hck-Nef inh	RanGTP-Impb inh
CC1Cc2ccccc2N1C(=O)COc1ccc2c(c1)OCO2 (stereo unspecified)	.	.	.	.
Cc1ccc2nc(Nc3ccc4[nH]c(=O)[nH]c4c3)c(-n3nc(C)cc3C)nc2c1	.	.	.	40
COC(=O)C1=COC(C)C2CN3CCc4c([nH]c5ccccc45)C3CC12 (stereo unspecified)	.	.	.	122.3
CN(C)c1nc(SCC(=O)Nc2ccccc2)nc(N2CCOCC2)n1	.	.	.	.
Cc1ccc(S(=O)(=O)N2CCOCC2)cc1C(=O)N1C(=O)c2cccc(N)c2C1=O	.	.	.	.
Cc1cc(C)c2nc(NCCCNC(=S)NCCCN(C)C)c(C#N)cc2c1	81	89	.	.
Cn1c2ccccc2c2nnc(NN)nc21	.	.	.	.
O=C(O)CSc1cc(C(=O)c2cc(F)ccc2O)cn2c(=O)c3c(-c4ccccc4)csc3nc12	.	.	51.6	.
Brc1ccc2nc3c(n2c1)CCCC3	.	.	.	.
CCNC(=O)NC(=O)COC(=O)c1ccccc1SCC(=O)NC(=O)NCC	.	.	109.3	.
CC1=[N+](CC(=O)c2ccccc2)CCn2cccc21	.	.	.	20
O=C(CN1C(=O)S/C(=C\c2cc(Cl)c(O)c(Cl)c2)C1=O)Nc1ccccc1	/	/	/	51
COc1ccccc1Nc1nc(-c2ccccc2)nc2ccccc12	.	.	.	.
CCCCn1nc(NC(=O)COC)c2cc3ccc(C)cc3nc21	/	/	/	.
Cc1cccc(C)c1NC(=O)CSc1nc(C2CC2)nc2ccccc12	/	/	/	.
N#Cc1cc2cc3c(cc2nc1SCC(=O)N1CCOCC1)OCO3	/	/	/	.
CCOC(=O)c1cc2c(=O)n3ccccc3nc2n(C(C)C)c1=NC(=O)c1ccncc1	92.4	169.8	.	84.6
Cc1[nH]c2ccccc2c1/C=N/NC(=O)CNC(=O)c1ccc2c(c1)OCCO2	.	.	.	.
COC(=O)C1=CN(CCCN2CCCC2=O)C=C(C(=O)OC)C1c1ccccc1C(F)(F)F	.	.	85	116
CCOc1ccc(C2C(C#N)=C(N)SC(N)=C2C#N)cc1OCC	.	.	/	33
CCN1CCc2c(sc(NC(=O)c3ccc(S(=O)(=O)N(C)CC4CCCO4)cc3)c2C(N)=O)C1 (stereo unspecified)	/	/	/	48
O=C(CN1CCN(c2ccc(O)cc2)CC1)Nc1cc(S(=O)(=O)N2CCCCC2)ccc1Cl	.	.	61	.
CCCCOc1ccccc1C(=O)NCC(=O)O	.	.	.	.
CN(C)/C=N/c1nc2nccc(-c3ccc(F)cc3)n2n1	.	.	.	.
COc1ccc(-c2nnc(S/C(=C/c3ccc(Cl)cc3)C(=O)O)o2)cc1	.	.	.	?
SMILES	Runt-CBFb FRET	Runt-SMMHC FRET	Hck-Nef inh	RanGTP-Impb inh
Cc1ccc(-c2nc(-c3nccc4ccccc34)oc2-c2ccccc2)cc1	.	72	.	.
O=C(Cn1cnc2ccccc21)N/N=C/c1cccs1	.	.	.	.
CCn1nc(NS(=O)(=O)c2ccc(NC(C)=O)cc2)c2cc3cccc(C)c3nc21	/	/	/	.
Cc1nc(Cl)c2c(n1)NC1=C(O2)C(=O)CCC1	.	73.2	.	.
O=C(CCn1c(=O)oc2cc(Cl)ccc21)Nc1ccc(N2CCOCC2)cc1	/	/	/	.
CCCn1c(=O)c(C(=O)NCC2CCCO2)c(O)c2ccccc21 (stereo unspecified)	.	.	.	.
Cc1sc(NC(=O)COc2ccccc2)c(C#N)c1-c1ccccc1	.	.	.	.
COc1nc(C)cc(C)c1S(=O)(=O)c1ccccc1C	/	/	/	.
Cc1cc(C)nc(N/N=C/C2=C(O)CC(c3ccccc3)CC2=O)n1 (stereo unspecified)	.	.	.	.
Cc1cc(C)cc(C(=O)NCCCN2CCOCC2)c1	/	/	/	.
CCOC(=O)C(C#N)=C1CCN(Cc2ccccc2)CC1	/	/	/	51
COCCCn1c(=N)c(C(=O)NCC2CCCO2)cc2c(=O)n3ccccc3nc21 (stereo unspecified)	.	65.3	+	172.4
COCCCNC(=S)N1CCCN(c2nc3cc(C)c(C)cc3cc2C#N)CC1	.	.	.	56.6
COc1cc2[nH]c(Cl)c([N+](=O)[O-])c2cc1OC	.	.	.	19
COc1ccc2nc3cc(Cl)ccc3c(Nc3cc(C(C)C)c(O)cc3C)c2c1	77	50	.	115
Cc1ccccc1C(=O)c1cccn1CC(=O)NCCCN1CCc2ccccc2C1	.	.	.	.
